This is an account of results in PubChem BioAssay.

Test [1] is described as follows: HUVEC growth inhibition – cell-based, human, primary screen (AID 575;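 active means viability at or below 30% in both replicate assays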;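 further: 100% = median of untreated cell wells with 0.1% DMSO on each plate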). Conditions: HUVEC proliferation, CellTiter-Glo luminescence, 72 h; at 10 µM; stronger effect = lower value. The method, boiled down: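 System – primary HUVEC, no more than 12 passages · Medium – Low-serum (2% FBS) EBM, supplemented · Times – 72 h exposure, 37 °C, 5% CO2, 30 min RT equilibration · Measured by – luminescent ATP assay · Read-out – % viability relative to median vehicle-well signal on each plate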
On the technique in general: In ATP-based viability assays light output follows the ATP content of the culture.

Test [2] can be described thus: growth inhibitors of H69AR lung tumor, primary screen, human, duplicate replicates (AID 580;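 active means viability at or under a set limit in both replicates, limit being median viability minus 3 SD, cut at about 48% in these data, passing the limit was not always enough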;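 further: 100% = mean luminescence of untreated wells and 0% = no signal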). Conditions: H69AR lung tumor cells viability, ATP luminescence, 72 h; at 10 µM; stronger effect = lower value.
Test [3] can be described thus: reversal of MRP1-mediated doxorubicin resistance, pilot screen, H69AR cells, doxorubicin co-treatment (AID 601;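 active means viability loss from added drug above about 55%, and viability with drug at most 40%, in both replicates, limit read from the data, passing the limit was not always enough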). The settings on record: CellTiter-Glo, 72 h, at 10 µM; for differential viability (reversal): stronger effect = higher value.
Test [4] in a line: 384-well plate pilot, post-Golgi transport modulator project, inhibition of yeast transport mutant growth (AID 636; in the data active means inhibition above about 31%). Conditions: absorbance 615 nm, about 18 h, stronger effect = higher value.
The nature of test [5]: growth suppression of yeast trafficking mutant, preliminary HTS, modulators of trafficking downstream of Golgi apparatus project, 1536-format plate, OD 615 nm (AID 637). The settings on record: yeast transport mutant growth, absorbance 615 nm, 18 h; stronger effect = higher value.
Setting [6] is: H69AR cells + 2 uM doxorubicin, measured here: viability with 2 uM doxorubicin, stronger effect = lower value.
Where [7] appears, read: H69AR cells, compound alone cytotoxicity.

Active and inactive are the calls of the source. Unless noted, no stated cut-off is given here; in the data, active means inhibition above about 30%; inactive means the rest.

As for `CCn1cc(/C=C(/C#N)S(=O)(=O)c2ccccc2)cn1`, the viability was 110% (inactive) in test [1], 95.3% (inactive) in test [2], 85.8% in test [3] (setting [6]) and 95.3% in test [3] (setting [7]). In addition, in test [3] (H69AR cells + 2 uM doxorubicin), the differential viability (reversal) was 9.54% (inactive). The inhibition in test [4] is -7.24% (inactive); in test [5] it was -4.6% (inactive).
Consider `COc1cccc(C(=O)Nc2ccc(NC(=O)C(C)(C)C)cn2)c1`, for which the viability in test [1] is 96% (inactive); in test [2], 76.2% (inactive); in test [3] (setting [6]), 73.5%; in test [3] (setting [7]), 76.2%. In test [3] (H69AR cells + 2 uM doxorubicin), the differential viability (reversal) was 2.62% (inactive). Besides, the inhibition is 2.34% (inactive) in test [4] and -0.48% (inactive) in test [5].
In the case of `Cc1ccccc1Cn1nc(C)c(NC(=O)c2noc3c2CCCC3)c1C`, the viability in test [1] is 75.7% (inactive); in test [2], 97.3% (inactive); in test [3] (setting [6]), 95%; in test [3] (setting [7]) it was 97.3%. Further, in test [3] (H69AR cells + 2 uM doxorubicin), the differential viability (reversal) was 2.39% (inactive). For the same molecule, the figures for the inhibition in test [4] and in test [5] were -3.12% (inactive) and -10.3% (inactive), respectively.
`Cc1nn(CC(O)Cn2c3c(c4ccccc42)CCN(C)C3=O)c(C)c1Br` (stereo not given): the viability in test [1] was 52.8% (inactive); in test [2], 69.8% (inactive); in test [3] (setting [6]), 81.9%; in test [3] (setting [7]) it was 69.8%. Also, the differential viability (reversal) in test [3] (H69AR cells + 2 uM doxorubicin) is -12.1% (inactive). Besides, the results for the inhibition in test [4] and in test [5] were -4% (inactive) and -2.54% (inactive), respectively.
With `COC(=O)Oc1c(Br)c(=O)oc2ccccc12`, the viability in test [1] was 90.8% (inactive); in test [2], 83% (inactive); in test [3] (setting [6]), 80.1%; in test [3] (setting [7]), 83%. The differential viability (reversal) in test [3] (H69AR cells + 2 uM doxorubicin) is 2.87% (inactive). The values for the inhibition in test [4] and in test [5] were -0.4% (inactive) and -4.13% (inactive), respectively.
Regarding `O=C(c1ccco1)N1CCN(CC(=O)N(C2CCCCC2)C2CCS(=O)(=O)C2)CC1` (stereo not given), the viability was 94% (inactive) in test [1], 93.5% (inactive) in test [2], 97.6% in test [3] (setting [6]) and 93.5% in test [3] (setting [7]). For the same molecule, the differential viability (reversal) in test [3] (H69AR cells + 2 uM doxorubicin) is -4.1% (inactive). The results for the inhibition in test [4] and in test [5] were -4.81% (inactive) and -3.17% (inactive), respectively.
As for `CCS(=O)(=O)N1CCCC(C(=O)NCCc2ccc(OC)c(OC)c2)C1` (stereo not given), the viability was 101% (inactive) in test [1], 104% (inactive) in test [2], 94.5% in test [3] (setting [6]) and 104% in test [3] (setting [7]). Further, the differential viability (reversal) in test [3] (H69AR cells + 2 uM doxorubicin) was 9.14% (inactive). The inhibition in test [4] is 1.07% (inactive); in test [5] it was -0.95% (inactive).
In the case of `CCCCCCn1c(CN2CCN(Cc3ccccc3)CC2)nc2c1c(=O)n(C)c(=O)n2C`, the viability in test [1] is 86.6% (inactive); in test [2], 70.9% (inactive); in test [3] (setting [6]) it was 32.1%; in test [3] (setting [7]) it was 70.9%. Besides, the differential viability (reversal) in test [3] (H69AR cells + 2 uM doxorubicin) is 38.8% (inactive). The inhibition in test [4] was -5.48% (inactive); in test [5], 4.55% (inactive).
As for `COc1cccc(/C(O)=C2/C(=O)C(=O)N(CCN3CCOCC3)C2c2cccnc2)c1` (stereo not given), the viability is 98.9% (inactive) in test [1], 93.6% (inactive) in test [2], 92.8% in test [3] (setting [6]) and 93.6% in test [3] (setting [7]). In addition, in test [3] (H69AR cells + 2 uM doxorubicin), the differential viability (reversal) was 0.755% (inactive). The inhibition in test [4] is 2.99% (inactive); in test [5], -3.02% (inactive).
As to `CCOc1ccc(OCc2cccc(C(=O)N3CCOCC3)c2)cc1`, the viability in test [1] is 83.9% (inactive); in test [2], 94.5% (inactive); in test [3] (setting [6]) it was 94.2%; in test [3] (setting [7]), 94.5%. The differential viability (reversal) in test [3] (H69AR cells + 2 uM doxorubicin) is 0.305% (inactive). Also, the results for the inhibition in test [4] and in test [5] were -5.87% (inactive) and 2.7% (inactive), respectively.
As for `O=C(O)c1cccn2c(=O)c3ccccc3nc12`, the viability in test [1] is 101% (inactive); in test [2], 95.8% (inactive); in test [3] (setting [6]), 91.4%; in test [3] (setting [7]), 95.8%. Besides, in test [3] (H69AR cells + 2 uM doxorubicin), the differential viability (reversal) is 4.45% (inactive). The inhibition was -2.8% (inactive) in test [4] and -2.22% (inactive) in test [5].
In the case of `O=S(=O)(c1ccc2c(c1)OCCO2)N(Cc1ccc(F)cc1)Cc1nnc(-c2cccs2)o1`, the viability in test [1] is 81% (inactive); in test [2] it was 92.1% (inactive); in test [3] (setting [6]), 83.4%; in test [3] (setting [7]), 92.1%. The differential viability (reversal) in test [3] (H69AR cells + 2 uM doxorubicin) was 8.63% (inactive). Also, the inhibition is -3.38% (inactive) in test [4] and 0.79% (inactive) in test [5].
Take `CCN1CCN(C(=O)c2cn(CCOC)c(=O)c3c2c2ccccc2n3C)CC1`: the viability in test [1] was 106% (inactive); in test [2], 90.6% (inactive); in test [3] (setting [6]), 93.4%; in test [3] (setting [7]) it was 90.6%. In test [3] (H69AR cells + 2 uM doxorubicin), the differential viability (reversal) is -2.77% (inactive). The inhibition in test [4] is -2.86% (inactive); in test [5], -5.4% (inactive).
In the case of `CC(C)(C)NC(=O)CN(C(=O)CS(=O)CC(=O)Nc1ccc(F)cc1)c1ccc(Cl)cc1` (stereo not given), the viability in test [1] was 95.2% (inactive); in test [2] it was 98.9% (inactive); in test [3] (setting [6]), 88.6%; in test [3] (setting [7]), 98.9%. Besides, the differential viability (reversal) in test [3] (H69AR cells + 2 uM doxorubicin) was 10.3% (inactive). Besides, the results for the inhibition in test [4] and in test [5] were -4.53% (inactive) and 21.9% (inactive), respectively.
On to `CCCC(=O)N1CCN(c2ccc(NC(=O)c3ccc(Br)o3)cc2)CC1`, for which the viability in test [1] was 125% (inactive); in test [2], 104% (inactive); in test [3] (setting [6]) it was 101%; in test [3] (setting [7]), 104%. In addition, the differential viability (reversal) in test [3] (H69AR cells + 2 uM doxorubicin) was 3.6% (inactive). Moreover, the inhibition is 1.58% (inactive) in test [4] and -2.22% (inactive) in test [5].
As for `O=C(c1ncn[nH]1)N1CCN(c2nc(-c3ccccc3)cs2)CC1`, the viability is 104% (inactive) in test [1], 94.5% (inactive) in test [2], 90.9% in test [3] (setting [6]) and 94.5% in test [3] (setting [7]). For the same molecule, the differential viability (reversal) in test [3] (H69AR cells + 2 uM doxorubicin) was 3.58% (inactive). Further, the inhibition is -1.73% (inactive) in test [4] and 9.68% (inactive) in test [5].
Consider `O=C(NC1CCCC1)c1cc(-c2cccs2)on1`, for which the viability is 90.4% (inactive) in test [1], 88.6% (inactive) in test [2], 80.6% in test [3] (setting [6]) and 88.6% in test [3] (setting [7]). Besides, the differential viability (reversal) in test [3] (H69AR cells + 2 uM doxorubicin) was 8.04% (inactive). For the same molecule, the results for the inhibition in test [4] and in test [5] were -4.21% (inactive) and 3.17% (inactive), respectively.
As for `CC(NC(=O)OCc1ccccc1)C(=O)N1CC(O)CC1C(=O)O` (stereo not given), the viability in test [1] is 82.5% (inactive); in test [2], 98.5% (inactive); in test [3] (setting [6]) it was 81%; in test [3] (setting [7]), 98.5%. For the same molecule, the differential viability (reversal) in test [3] (H69AR cells + 2 uM doxorubicin) is 17.6% (inactive). In addition, the inhibition in test [4] is -0.39% (inactive); in test [5], -1.59% (inactive).
With `CC1CC(=O)c2cnc(NCC3CCCO3)nc2C1` (stereo not given), the viability was 103% (inactive) in test [1], 87.3% (inactive) in test [2], 83% in test [3] (setting [6]) and 87.3% in test [3] (setting [7]). For the same molecule, in test [3] (H69AR cells + 2 uM doxorubicin), the differential viability (reversal) was 4.31% (inactive). Also, the results for the inhibition in test [4] and in test [5] were -6.8% (inactive) and 6.03% (inactive), respectively.
As for `C=CCn1c(Cc2csc(N)n2)nnc1SCC(=O)OCC`, the viability was 103% (inactive) in test [1], 91.9% (inactive) in test [2], 96.6% in test [3] (setting [6]) and 91.9% in test [3] (setting [7]). Also, in test [3] (H69AR cells + 2 uM doxorubicin), the differential viability (reversal) was -4.66% (inactive). Moreover, the inhibition is -2.63% (inactive) in test [4] and -6.67% (inactive) in test [5].

The viability is a read-out of living cells in per cent, often relative to untreated cells. The term inhibition denotes the drop in the measured response relative to a control, in per cent.
